Bioassay records from PubChem.
FN deposit inh = fibronectin deposition inhibition. AH1F fibroblasts, Alexa488-fibronectin deposition fluorescence, overnight. inhibition, % at 12.6 µM. 350,000 compounds, 0.086% hits;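 active = mean inhibition across replicates of 30% or more, regardless of how many single replicates reach that level; inconclusive = mean under 30% yet at least half of replicates reach 30%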;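 note: positive control wells lacked labelled fibronectin entirely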
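Material – AH1F fibroblast monolayer, labelled fibronectin deposition · Reagent – labelled fibronectin 24 nM · Timing – 1 h adhesion, overnight exposure · Measured by – fluorescence at 485 nm excitation, 525 nm emission · Read-out – inhibition of fibronectin deposition signal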
RAD54 branch = inhibitors of human RAD54 branch migration; Q92698; RAD54 Holliday junction branch migration, FAM/BHQ fluorescence; inhibition, % at 10.4 µM; 360,000 compounds, 0.14% hits;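 active = mean normalized replicate activity at least 40 and at least half of replicates scoring 40 or more; inconclusive = only one of the two criteria met; inactive = mean below 40 and under half of replicates reaching 40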;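 note: 0% = median of neutral control wells and 100% = median of positive control wells; inhibitors cause a drop in the FAM fluorescence signal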
Target sequence (Q92698 whole entry, looked up): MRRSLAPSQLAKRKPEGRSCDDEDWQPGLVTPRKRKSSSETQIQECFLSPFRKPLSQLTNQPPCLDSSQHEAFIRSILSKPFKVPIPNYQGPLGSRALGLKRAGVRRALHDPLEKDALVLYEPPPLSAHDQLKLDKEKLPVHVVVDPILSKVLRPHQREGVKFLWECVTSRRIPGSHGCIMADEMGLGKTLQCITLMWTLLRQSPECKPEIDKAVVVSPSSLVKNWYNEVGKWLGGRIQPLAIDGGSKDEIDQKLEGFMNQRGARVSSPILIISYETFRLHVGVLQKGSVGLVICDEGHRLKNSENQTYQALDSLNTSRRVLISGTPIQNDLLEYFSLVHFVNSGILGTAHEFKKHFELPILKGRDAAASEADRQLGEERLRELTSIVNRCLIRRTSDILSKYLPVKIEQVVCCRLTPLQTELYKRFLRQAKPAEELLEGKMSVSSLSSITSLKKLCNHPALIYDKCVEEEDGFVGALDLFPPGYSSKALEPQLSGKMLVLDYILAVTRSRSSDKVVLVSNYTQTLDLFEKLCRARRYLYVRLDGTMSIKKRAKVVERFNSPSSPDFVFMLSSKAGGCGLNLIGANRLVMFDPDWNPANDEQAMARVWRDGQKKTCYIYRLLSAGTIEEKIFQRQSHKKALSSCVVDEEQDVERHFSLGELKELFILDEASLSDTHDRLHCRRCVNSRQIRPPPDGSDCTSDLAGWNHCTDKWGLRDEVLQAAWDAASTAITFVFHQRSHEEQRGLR
PAX8 inh HTS = inhibitors of PAX8 transcriptional activity in RMG-I cells; 360,000 compounds, 1.2% hits; RMG-I TPO-luciferase reporter, SteadyGlo, 24 h; inhibition, % at 12.6 µM;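 active = mean replicate inhibition at least 60% with every replicate also reaching 60%; inconclusive = only one of the two criteria is met; inactive = mean below 60% and not all replicates reaching 60%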;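 note: luciferase light reporting Pax8 driven TPO promoter activity; plate controls were median of neutral control wells for no effect and mitoxantrone controls for full effect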
RAD52 inh = RAD52 (human) annealing inhibition; recombinant RAD52 DNA annealing, FRET fluorescence; 360,000 compounds, 0.46% hits; inhibition, % at 18.7 µM; AID 651710;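 active = every replicate showing at least 50% inhibition; inconclusive = mean inhibition at least 50% but not in every replicate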
Starred values were filed as active, the others as inactive; ? = inconclusive; . = not tested or not shown; ! = not active in a repeat. Compounds with a hit are over-represented: about 1.3% of the library has one in this group of screens.

SMILES	FN deposit inh	RAD54 branch	PAX8 inh HTS	RAD52 inh
Cc1ccc(S(=O)(=O)N(C)C[C@@H]2OCCCC[C@H](C)Oc3ccc(NC(=O)Nc4ccc(F)cc4)cc3C(=O)N([C@H](C)CO)C[C@H]2C)cc1	4	3	64*	-39
Cc1ccc(C(=O)O/N=C(\N)c2ccccc2)c(Cl)c1	2	2	53	-3
COCCCNC(=O)/C=C1\Sc2ccccc2N(Cc2ccccc2F)C1=O	8	7	12	-10
C[C@H]1CCC/C=C/[C@@H]2C[C@H](O)C[C@H]2[C@H](O)[C@H](S(=O)c2ccc(O)cc2)CC(=O)O1 (some centres undefined)	-13	.	111*	-2
Cc1cccc(NC(=O)c2cc(S(=O)(=O)NCc3ccco3)ccc2F)c1C	0	-7	.	.
C[C@H](CO)N1C[C@H](C)[C@@H](CN(C)C(=O)NC2CCCCC2)Oc2cc(C#Cc3cccc(F)c3)ccc2S1(=O)=O	-2	.	16	.
Cc1cccc(C#CC2=CC(=O)CC(C)(C)C2)c1	-3	4	0	8
CC(C)Oc1ccc(C(CC(=O)O)NC(=O)Cc2ccc(Cl)cc2)cc1 (centres undefined)	3	-16	4	-8
C(=Cc1cnc2ccccc2n1)c1ccc2c(c1)OCO2	-4	-13	97*	-26
COc1ccc2c3c(n(C)c2c1)[C@@H](CO)NCC31CN(Cc2ccccc2Cl)C1	3	.	-28	6
C[C@@H]1CN([C@H](C)CO)C(=O)Cc2cc(NS(=O)(=O)c3ccc(F)cc3)ccc2O[C@H]1CN(C)Cc1ccccc1	-15	8	-11	5
CCC1CCCCN1S(=O)(=O)c1ccc(NC(=O)C2CCN(C(=O)c3ccco3)CC2)cc1 (centres undefined)	-5	-3	64*	-3
COc1cc(C(=O)N/N=C/c2sccc2C)cc(OC)c1OC	-25	.	81*	-7
COc1ccc(N2CCN(C(=O)CCCN3C(=O)c4cccc5cccc(c45)C3=O)CC2)cc1	0	4	.	.
CCCN1CCc2c(sc(NC(=S)NC(=O)c3ccccc3)c2C#N)C1	-3	.	-86	33
CCN(CC)S(=O)(=O)c1ccc(N/N=C/c2cc(OC)ccc2O)nc1	8	.	68*	-8
CC(=O)c1sc(NC(=O)CCS(=O)(=O)c2ccc(C)cc2)nc1C	-6	-11	85*	-1
C[C@@H]1CN([C@H](C)CO)C(=O)c2c(c3ccccc3n2C)-c2ccccc2CO[C@@H]1CN(C)C(=O)CCN(C)C	3	.	4	40
CCOC(=O)c1sc2ccccc2c1OC(=O)c1ccccc1OC	-1	5	60*	-13
CC(C)C(=O)Nc1ccc2c(c1)C(=O)N(C)[C@H]1CC[C@H](CC(=O)NCCCN(C)C)O[C@@H]1CO2	-13	2	21	.
C[C@@H]1CCCCO[C@H](CN(C)C(=O)c2ccccc2)[C@H](C)CN([C@@H](C)CO)C(=O)c2cc(NC(=O)Nc3ccc(C(F)(F)F)cc3)ccc2O1	.	-7	87*	-3
C[C@@H]1CN([C@@H](C)CO)C(=O)c2cc(NC(=O)CCCCCC(=O)Nc3ccccc3N)ccc2O[C@H]1CN(C)C(=O)Nc1ccc(F)cc1	.	.	-11	2
COc1cc(NC(=O)c2ccc([N+](=O)[O-])o2)ccc1NC(=O)c1cccs1	10	-2	59	-6
C[C@@H]1CN([C@@H](C)CO)C(=O)Cc2cc(NC(=O)Nc3ccc(C(F)(F)F)cc3)ccc2O[C@H]1CN(C)S(=O)(=O)c1ccc(F)cc1	.	.	94*	.
COc1ccc(NC(=O)O[C@H]2[C@H](OC(=O)Nc3ccccc3)[C@H](OC(=O)Nc3ccccc3)[C@@H](OC)O[C@@H]2CO)cc1	.	-6	-16	16
SMILES	FN deposit inh	RAD54 branch	PAX8 inh HTS	RAD52 inh
Cc1cc(C(=O)N2CCC(Cc3ccccc3)CC2)ccc1[N+](=O)[O-]	.	4	.	-5
Cc1[nH]c2ccccc2c(=O)c1C(=O)/C=C/c1ccccc1	23	8	103*	-4
CCCCc1c(-c2ccccc2OC)ncn1Cc1ccccc1	4	.	24	0
CCCCNC(=S)N1CCN(C)CC1	6	.	-1	3
CSc1ccccc1C(=O)C1CCCN(C(=O)CCc2cccnc2)C1 (centres undefined)	45*	-6	5	0
CCC(=O)N(C)C[C@H]1Oc2ncc(C#CC(C)C)cc2C(=O)N([C@@H](C)CO)C[C@@H]1C	.	.	-27	.
COc1ccc(/C=C/C(=O)c2cc(F)ccc2OC(=O)c2ccccc2)cc1OC	-2	-7	77*	.
COC(=O)[C@]1(CCS(=O)(=O)c2ccccc2)N=C(c2ccc(OCCCO)cc2)O[C@@H]1c1ccccc1CN=[N+]=[N-]	.	-1	95*	-25
CCN(CC)Cc1cc(CCNC(=O)c2ccc(Cl)cc2)ccc1O	-1	-6	.	.
Cc1ccc(C(=O)NCCN2CCOCC2)c(Cl)c1	-4	-9	-19	1
C[C@@H]1CCCCO[C@@H](CN(C)Cc2ccc(C(F)(F)F)cc2)[C@H](C)CN([C@@H](C)CO)C(=O)c2cc(NC(=O)Nc3ccc(F)cc3)ccc2O1	-11	-2	86*	-30
COCC#Cc1ccc2c(c1)O[C@@H](CN(C)Cc1ccc(F)cc1)[C@H](C)CN([C@H](C)CO)S2(=O)=O	2	1	.	5
O=C(CSc1oc(-c2cccs2)nc1S(=O)(=O)c1ccc(F)cc1)NCC1CCCO1 (centres undefined)	0	-5	1	0
COc1cc(CN2C[C@@H]3N[C@H](C2)C3c2ccc(-c3cccc(OC)c3)cc2)cc(OC)c1 (some centres undefined)	-3	.	-16	59*
Cc1ccc(N(CC#N)C(=O)CS(=O)(=O)c2cccc([N+](=O)[O-])c2)cc1	4	6	-20	-1
O=C(OCc1c(-c2ccccc2)ncc2ccccc12)c1ccco1	14	-2	2	-56
Cc1ccccc1-c1cc(C(=O)Nc2sc(C(=O)OC(C)C)c(C)c2C#N)c2ccccc2n1	0	0	81*	.
O=Cc1s/c(=N\S(=O)(=O)c2ccccc2)n(CCCCl)c1Cl	52*	.	76*	-36
COc1ccc(S(=O)(=O)Nc2ccc3c(c2)C(=O)N([C@H](C)CO)C[C@H](C)[C@@H](CN(C)S(=O)(=O)c2ccc(C)cc2)OCCCC[C@H](C)O3)cc1	-3	-2	78*	-10
Cc1ccc(S(=O)(=O)Nc2ccc3c(c2)C(=O)N([C@@H](C)CO)C[C@@H](C)[C@@H](CN(C)C(=O)Nc2ccc(F)cc2)OCCCC[C@@H](C)O3)cc1	-9	8	-4	-37
CN(Cc1ccccc1)C(=O)c1ccc(NC(=O)Cc2ccc(NC(=O)C3CCN(C(=O)C4CC4)CC3)cc2)cc1	21	.	-9	-41
C[C@H](CO)N1C[C@H](C)[C@@H](CN(C)Cc2ccccc2)Oc2ccc(NC(=O)Nc3ccccc3)cc2C1=O	1	1	6	-3
CO[C@@H]1CN(C)C(=O)c2cc(NC(=O)Nc3cc(Cl)cc(Cl)c3)ccc2OC[C@H](C)NC[C@H]1C	3	.	.	57*
CCc1ccc(-c2cc(C)no2)cc1S(=O)(=O)NCCCN1CCN(c2ccccc2)CC1	14	-4	61*	-16
O=C(O)c1ccc(Nc2nc3c(s2)CCCC3)cc1	-9	.	67*	-15
C=C1C(=O)OC2C=C(CO)CCC=C(CO)CC(OC(=O)C(C)C)C12 (centres undefined)	-6	.	-6	-14
